Experiments:
[1] = biological target: Plasminogen (Homo sapiens) (UniProt P00747); assay: Time to reach maximum percent inhibition by the compound was determined against plasmin(625 nM); assay type: functional
Procedure, shortened: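 Plasmin plus excess lactone (10% final DMSO) was sampled over 2 h into Ts-Gly-Pro-Lys-pNA (157.4 μM) in 0.05 M phosphate, pH 7.8. The slope at 404 nm, relative to an enzyme-only control, gave residual activity. Minutes needed to reach maximal inhibition were reported.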

[2] = biological target: Plasminogen (Homo sapiens) (UniProt P00747); assay: Time for which maximum percent inhibition persists was determined against plasmin; assay type: functional
Procedure, shortened: (§1)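 Enzyme incubated with excess lactone added from DMSO stock (final 10% DMSO); aliquots over 2 h diluted into substrate: chymotrypsin Suc-AAPF-pNA 315 µM, pH 7.2, 410 nm; t-PA Spectrozyme t-PA 0.2 mM, Tris-imidazole pH 8.4, 405 nm; HNE MeO-Suc-AAPV-pNA 150 µM, pH 7.4, 410 nm; plasmin Ts-GPK-pNA 157.4 µM, pH 7.8, 404 nm; thrombin Ts-GPR-pNA 75 µM, pH 8.0, 408 nm; trypsin Z-VGR-pNA 155 µM, pH 7.2, 404 nm. Activity given relative to a no-lactone control. Some runs used a 10-min substrate-free delay after dilution. ∞ means no recovery over 2 h.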

[3] = biological target: T1, Serine protease 1 (Bos taurus) (UniProt P00760); assay: Second order rate constant against trypsin
T1 sequence (whole entry): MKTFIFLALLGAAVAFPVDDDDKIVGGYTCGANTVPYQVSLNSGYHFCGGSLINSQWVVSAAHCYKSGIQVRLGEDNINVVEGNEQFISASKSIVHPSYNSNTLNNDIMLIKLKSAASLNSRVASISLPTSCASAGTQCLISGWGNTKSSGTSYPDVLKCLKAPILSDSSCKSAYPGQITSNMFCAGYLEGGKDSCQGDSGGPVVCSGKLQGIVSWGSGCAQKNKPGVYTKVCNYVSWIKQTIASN
Procedure, shortened: (§2)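 Competitive substrate assay: lactone (DMSO, final 10% v/v) and chromogenic substrate combined in buffer, enzyme added, absorbance followed to steady state. Turnover-corrected semilog plot gives kobs; I0 vs I0/kobs replot (eq 6) with separately determined Km yields Ki and ka. Where no burst was seen, Ki was estimated from Km(app) replots using 15-s initial velocities. Buffers and substrates as in incubation assay.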

[4] = biological target: Chymotrypsinogen A (Bos taurus) (UniProt P00766); assay: Time to reach maximum percent inhibition by the compound was determined against alpha-chymotrypsin (17 nM); assay type: functional
Procedure, shortened: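 α-Chymotrypsin with excess lactone (DMSO, 10% final) was sampled over 2 h into Suc-Ala-Ala-Pro-Phe-pNA (315 μM) in 0.2 M phosphate, pH 7.2. Absorbance at 410 nm gave the remaining activity versus a control without lactone. Minutes to maximal inhibition were taken.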

[5] = biological target: Chymotrypsinogen A (Bos taurus) (UniProt P00766); assay: Time for which maximum percent inhibition persists was determined against alpha-chymotrypsin (17 nM); assay type: functional; procedure, shortened: as §1
[6] = biological target: Tissue-type plasminogen activator (Homo sapiens) (UniProt P00750); assay: Maximum percent inhibition by the compound was determined against Tissue plasminogen activator (19.4 nM); procedure, shortened: as §1
Tissue-type plasminogen activator (Homo sapiens), sequence (P00750 36-562 limits assumed): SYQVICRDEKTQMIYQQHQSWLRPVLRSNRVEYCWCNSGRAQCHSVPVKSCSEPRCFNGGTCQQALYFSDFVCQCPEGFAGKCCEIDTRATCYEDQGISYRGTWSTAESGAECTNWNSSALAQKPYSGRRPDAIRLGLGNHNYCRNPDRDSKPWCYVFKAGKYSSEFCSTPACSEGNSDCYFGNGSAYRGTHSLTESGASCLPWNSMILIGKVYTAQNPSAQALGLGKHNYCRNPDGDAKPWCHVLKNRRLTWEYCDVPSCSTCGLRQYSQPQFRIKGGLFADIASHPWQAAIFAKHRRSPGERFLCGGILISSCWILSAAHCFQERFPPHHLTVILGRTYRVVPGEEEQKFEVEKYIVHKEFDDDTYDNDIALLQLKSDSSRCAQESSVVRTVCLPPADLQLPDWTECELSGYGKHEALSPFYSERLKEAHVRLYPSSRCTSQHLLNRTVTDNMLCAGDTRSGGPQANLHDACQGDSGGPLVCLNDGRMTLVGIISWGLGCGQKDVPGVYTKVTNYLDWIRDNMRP

[7] = Ratio of initial inhibitor concentration to initial urokinase concentration
Procedure, shortened: (§3)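 Ratio I0/E0 of lactone to enzyme in the 2-h incubation assay; lactone added from DMSO stock to buffered enzyme (final 10% DMSO).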

[8] = biological target: T1, Serine protease 1 (Bos taurus); assay: Time to reach maximum percent inhibition by the compound was determined against trypsin (14.6 nM); assay type: functional
Procedure, shortened: (§4)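 Trypsin was incubated with excess lactone added from DMSO stock (10% final DMSO). Aliquots taken over 2 h were diluted into Z-Val-Gly-Arg-pNA (155 μM) in 0.2 M phosphate, pH 7.2, and read at 404 nm. Activity came from the absorbance slope versus a no-lactone control. Reported are minutes to maximal inhibition and minutes it persisted; ∞ means no recovery within 2 h.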

[9] = biological target: T2, Neutrophil elastase (Homo sapiens) (UniProt P08246); assay: Time for which maximum percent inhibition persists was determined against human neutrophil elastase (HNE); assay type: functional; procedure, shortened: as §1
T2 sequence (whole entry): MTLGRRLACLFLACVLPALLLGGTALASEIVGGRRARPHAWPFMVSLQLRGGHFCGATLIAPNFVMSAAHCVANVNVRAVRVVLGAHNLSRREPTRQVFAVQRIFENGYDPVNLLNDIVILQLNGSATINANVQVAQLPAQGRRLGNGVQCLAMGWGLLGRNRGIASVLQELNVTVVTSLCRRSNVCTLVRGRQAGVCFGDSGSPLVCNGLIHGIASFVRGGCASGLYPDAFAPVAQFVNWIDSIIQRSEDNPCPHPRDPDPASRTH

[10] = biological target: T2, Neutrophil elastase (Homo sapiens); assay: Maximum percent inhibition by the compound was determined against human neutrophil elastase (HNE); procedure, shortened: as §1
[11] = Ratio of initial inhibitor concentration to initial trypsin concentration; procedure, shortened: as §3
[12] = biological target: T3, Urokinase-type plasminogen activator (Homo sapiens, UniProt P00749)
[13] = biological target: Prothrombin (Homo sapiens) (UniProt P00734); assay: Time to reach maximum percent inhibition by the compound was determined against thrombin (1.93 nM); assay type: functional
Procedure, shortened: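 Thrombin was incubated with excess lactone (DMSO, 10% final). Aliquots over 2 h were diluted into Ts-Gly-Pro-Arg-pNA (75 μM) in 0.05 M phosphate, 0.01 M EDTA, 10 g/L PEG 8000, 10 mg/L aprotinin, pH 8.0, and read at 408 nm against a no-lactone control. Time to maximal inhibition was recorded.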

[14] = biological target: Prothrombin (Homo sapiens) (UniProt P00734); assay: Time for which maximum percent inhibition persists was determined against thrombin (1.93 nM); assay type: functional; procedure, shortened: as §1
[15] = Ratio of initial inhibitor concentration to initial thrombin concentration; procedure, shortened: as §3
[16] = biological target: Prothrombin (Homo sapiens) (UniProt P00734); assay: Maximum percent inhibition by the compound was determined against thrombin (1.93 nM); procedure, shortened: as §1
[17] = biological target: T2, Neutrophil elastase (Homo sapiens); assay: Time to reach maximum percent inhibition by the compound was determined against human neutrophil elastase (HNE); assay type: functional
Procedure, shortened: (§5)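 HNE was incubated with excess lactone in 10% final DMSO. Aliquots drawn during 2 h went into MeO-Suc-Ala-Ala-Pro-Val-pNA (150 μM) in 0.1 M phosphate, 0.5 M NaCl, pH 7.4, read at 410 nm. Activity was set relative to a lactone-free control, and the time (min) to peak inhibition was noted.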

[18] = Ratio of initial inhibitor concentration to initial Chymotrypsinogen concentration; procedure, shortened: as §3
[19] = biological target: T1, Serine protease 1 (Bos taurus); assay: Substrate binding constant against trypsin; procedure, shortened: as §2
[20] = biological target: T1, Serine protease 1 (Bos taurus); assay: Acylation rate constant against trypsin; procedure, shortened: as §2
[21] = Ratio of initial inhibitor concentration to initial HNE concentration; procedure, shortened: as §3
[22] = biological target: Tissue-type plasminogen activator (Homo sapiens) (UniProt P00750); assay: Time to reach maximum percent inhibition by the compound was determined against Tissue plasminogen activator (19.4 nM); assay type: functional
Procedure, shortened: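 Tissue plasminogen activator was exposed to excess lactone (10% final DMSO). Over 2 h, aliquots were diluted into Spectrozyme t-PA (0.2 mM) in Tris-imidazole, I 0.3, pH 8.4. Hydrolysis at 405 nm gave residual activity relative to an enzyme-only control. The time (min) to reach maximal percent inhibition was recorded.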

[23] = biological target: T3, Urokinase-type plasminogen activator; assay: Time for which maximum percent inhibition persists was determined against Urokinase-type plasminogen activator e (300 nM); * =no enzyme activity was recovered over 2 h; assay type: functional
[24] = biological target: Tissue-type plasminogen activator (Homo sapiens) (UniProt P00750); assay: Time for which maximum percent inhibition persists was determined against Tissue plasminogen activator (19.4 nM); assay type: functional; procedure, shortened: as §1
[25] = biological target: Plasminogen (Homo sapiens) (UniProt P00747); assay: Maximum percent inhibition by the compound was determined against plasmin(625 nM); procedure, shortened: as §1
[26] = biological target: T3, Urokinase-type plasminogen activator; remark: listed apart in the source
[27] = biological target: T3, Urokinase-type plasminogen activator; remark: listed apart in the source
[28] = biological target: Chymotrypsinogen A (Bos taurus) (UniProt P00766); assay: Maximum percent inhibition by the compound was determined against Chymotrypsinogen (17 nM); procedure, shortened: as §1
[29] = Ratio of initial inhibitor concentration to initial t-PA concentration; procedure, shortened: as §3
[30] = biological target: T1, Serine protease 1 (Bos taurus); assay: Maximum percent inhibition by the compound was determined against trypsin (14.6 nM); procedure, shortened: as §1
[31] = Ratio of initial inhibitor concentration to initial Plasmin concentration; procedure, shortened: as §3
[32] = biological target: T1, Serine protease 1 (Bos taurus); assay: Time for which maximum percent inhibition persists was determined against trypsin (14.6 nM); assay type: functional; procedure, shortened: as §4
[33] = biological target: T2, Neutrophil elastase (Homo sapiens); assay: Time to reach maximum percent inhibition by the compound was determined against human neutrophil elastase HNE(66 nM); assay type: functional; procedure, shortened: as §5
[34] = biological target: T3, Urokinase-type plasminogen activator; assay: Decylation rate constant against Urokinase-type plasminogen activator
[35] = biological target: Plasminogen (Homo sapiens) (UniProt P00747); assay: Substrate binding constant against plasmin; procedure, shortened: as §2
[36] = biological target: T2, Neutrophil elastase (Homo sapiens); assay: Maximum percent inhibition by the compound was determined against human neutrophil elastase HNE(66 nM); procedure, shortened: as §1
[37] = biological target: Plasminogen (Homo sapiens) (UniProt P00747); assay: Time for which maximum percent inhibition persists was determined against plasmin(625 nM); * =no enzyme activity was recovered over 2 h; assay type: functional; procedure, shortened: as §1
[38] = biological target: Plasminogen (Homo sapiens) (UniProt P00747); assay: Acylation rate constant against plasmin; procedure, shortened: as §2
Serine protease 1 = biological target: T4, Serine protease 1 (Bos taurus, UniProt P00760); assay: Decylation rate constant against trypsin
T4 sequence (P00760 whole entry): T1 sequence (whole entry)
Procedure, shortened: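 Trypsin incubated 30–45 min with excess lactone (same I0/E0 as incubation assay). Free inhibitor removed by two 1-h centrifugations at 0 °C. Activity recovery followed at room temperature against an inhibitor-free control carried through the same treatment; kd is the slope of ln remaining activity vs time. Substrate Z-Val-Gly-Arg-pNA 155 µM, 0.2 M phosphate pH 7.2, 404 nm.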

[39] = biological target: Plasminogen (Homo sapiens) (UniProt P00747); assay: Second order rate constant against plasmin; procedure, shortened: as §2

Plasminogen (Homo sapiens), sequence (P00747 97-580 limits assumed): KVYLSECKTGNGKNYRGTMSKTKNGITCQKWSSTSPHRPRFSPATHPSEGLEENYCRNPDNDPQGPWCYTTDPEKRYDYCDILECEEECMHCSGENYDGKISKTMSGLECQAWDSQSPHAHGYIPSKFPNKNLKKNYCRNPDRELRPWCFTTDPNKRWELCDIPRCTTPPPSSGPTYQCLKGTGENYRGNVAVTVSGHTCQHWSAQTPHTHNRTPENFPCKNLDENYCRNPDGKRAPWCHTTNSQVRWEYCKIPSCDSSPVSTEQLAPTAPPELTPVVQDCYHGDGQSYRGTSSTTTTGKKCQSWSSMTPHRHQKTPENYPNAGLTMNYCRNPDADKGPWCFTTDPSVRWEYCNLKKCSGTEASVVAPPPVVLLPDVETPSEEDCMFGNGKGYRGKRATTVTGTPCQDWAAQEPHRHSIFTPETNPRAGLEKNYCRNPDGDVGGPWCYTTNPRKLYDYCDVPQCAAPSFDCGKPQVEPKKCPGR
Plasminogen (Homo sapiens), sequence (P00747 581-810 limits assumed): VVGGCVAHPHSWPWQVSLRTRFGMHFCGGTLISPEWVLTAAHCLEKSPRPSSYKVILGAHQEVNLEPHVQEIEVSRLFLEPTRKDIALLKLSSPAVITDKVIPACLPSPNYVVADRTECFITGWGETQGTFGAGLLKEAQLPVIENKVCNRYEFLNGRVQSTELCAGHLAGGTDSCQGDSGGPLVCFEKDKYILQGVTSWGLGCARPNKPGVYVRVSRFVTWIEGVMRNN

SMILES | TIME [1] [h] | Rate [3] [ka/Ks] | TIME [4] [h] | TIME [5] [h] | inhibition [6] [%] | Ratio [7] [Io/Eo] | TIME [8] [h] | Ratio [11] [Io/Eo] | Rate [12] [ka/Ks] | TIME [13] [h] | Ratio [15] [Io/Eo] | inhibition [16] [%] | Ratio [18] [Io/Eo] | Ks [19] [µM] | Ka [20] [min⁻¹] | Ratio [21] [Io/Eo] | TIME [22] [h] | TIME [24] [h] | inhibition [25] [%] | Ka [26] [min⁻¹] | also measured
C=C1CCC(c2ccc(NC(=N)N)cc2)C(=O)O1 (centres undefined) | 0 | 62 | 0.75 | 0 | 29 | 50 | 0 | 86 | 1180 | 0 | 518 | 7 | 118 | 0.23 | 14 | 36 | 0 | 0 | 99 | 391 | TIME [2]: 0 h; TIME [9]: 0 h; inhibition [10]: 22%; TIME [14]: 0 h; TIME [17]: 0.25 h; TIME [23]: No enzyme activity; Ks [27]: 0.33 µM; inhibition [28]: 58%; Ratio [29]: 100 Io/Eo; inhibition [30]: 97%; Ratio [31]: 16 Io/Eo; TIME [32]: 0.75 h
C=C1CC(c2ccc(NC(=N)N)cc2)CC(=O)O1 (centres undefined) | 0 | 10 | 0 | 0.75 | 24 | 50 | 0.333 | 86 | 2 | 0.25 | 518 | 40 | 118 | 9.4 | 91 | 36 | 0.25 | 0.5 | 79 | 0.24 | TIME [33]: 0.5 h; Kd [34]: 0.009 min⁻¹; Ks [35]: 63.7 µM; inhibition [36]: 27%; TIME [37]: No enzyme activity; Ka [38]: 97 min⁻¹; Kd (Serine protease 1): 0.002 min⁻¹; Ks [27]: 0.12 µM; inhibition [28]: 34%; Ratio [29]: 100 Io/Eo; Ratio [31]: 16 Io/Eo; Rate [39]: 1.5 ka/Ks
